{"source": "ChEMBL document CHEMBL4138106", "about": "“Indole-coumarin-thiadiazole hybrids: An appraisal of their MCF-7 cell growth inhibition, apoptotic, antimetastatic and computational Bcl-2 binding potential” (Eur J Med Chem, 2017)", "key": {"[1]": {"test_system": "Vero", "assay": "Cytotoxicity against African green monkey Vero cells assessed as growth inhibition after 48 hrs by MTT assay", "type": "cell-based", "details": "Chlorocebus sabaeus", "summary_of_the_method": "(§1)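 Cells grown in DMEM with 10% FBS plus antibiotics at 37 °C under 5% CO2. 5×10^3 cells/well seeded and cultured overnight, then exposed to a range of concentrations for 48 h. Working dilutions made in DMEM from 25 mM DMSO stocks, with DMSO vehicle controls and vincristine as positive control. MTT at 1 mg/mL for 4 h, formazan dissolved in DMSO, A570. Viability taken relative to vehicle after blank subtraction.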"}, "[2]": {"test_system": "MCF7", "assay": "Cytotoxicity against human MCF7 cells assessed as growth inhibition after 48 hrs by MTT assay", "type": "functional, cell-based", "details": "MCF7, 48 h", "summary_of_the_method": "as §1"}, "[3]": {"test_system": "MCF7", "assay": "Induction of apoptosis in human MCF7 cells assessed as condensed nuclei formation at 10 uM after 24 hrs by Acridine orange-ethidium bromide dual staining based fluorescence microscopic analysis", "type": "functional, cell-based", "summary_of_the_method": "(§2)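 MCF-7 cells in 96-well plates exposed to test compound for 24 h at 37 °C in 5% CO2. Gross morphology first checked by phase contrast. Medium then removed and acridine orange (7.5 μg)/ethidium bromide (25 μg) stain added. Cells viewed by fluorescence microscopy through an FITC filter and scored as viable, early apoptotic, late apoptotic or nonviable by colour and nuclear form, against vehicle control.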"}, "[4]": {"test_system": "MCF7", "assay": "Induction of apoptosis in human MCF7 cells assessed as reduction in cell volume at 10 uM after 24 hrs by APOPercentage dye based light microscopic analysis", "type": "functional", "summary_of_the_method": "(§3)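 1×10^4 MCF-7 cells grown 48 h to sub-confluence in 96-well plates, then exposed for 24 h. Medium replaced with medium containing APOPercentage dye (phosphatidylserine exposure) for 1 h. Purple-red cells imaged by light microscopy. Cells then lysed and released dye read at 550 nm, against vehicle control.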"}, "[5]": {"test_system": "MCF7", "assay": "Induction of apoptosis in human MCF7 cells assessed as early apoptotic cells at 10 uM after 24 hrs by Acridine orange-ethidium bromide dual staining based fluorescence microscopic analysis", "type": "functional, cell-based", "summary_of_the_method": "as §2"}, "[6]": {"test_system": "MCF7", "assay": "Induction of apoptosis in human MCF7 cells assessed as cell shrinkage at 10 uM after 24 hrs by Acridine orange-ethidium bromide dual staining based fluorescence microscopic analysis", "type": "functional"}, "[7]": {"test_system": "MCF7", "assay": "Induction of apoptosis in human MCF7 cells assessed as expression in caspase 9 at 10 uM after 24 hrs by spectrofluorimetric analysis", "type": "functional, cell-based", "summary_of_the_method": "(§4)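 Initiator caspases 2, 8 and 9 measured in MCF-7 cells after 24 h exposure to 10 μM, using a fluorogenic caspase profiling kit (ex 380/em 460 nm). Signals normalized to vehicle control, set as 1, and expressed as fold change. Mean ± SD of three independent trials.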"}, "[8]": {"test_system": "MCF7", "assay": "Induction of apoptosis in human MCF7 cells assessed as loss of cell membrane integrity at 10 uM after 24 hrs by Acridine orange-ethidium bromide dual staining based fluorescence microscopic analysis", "type": "functional"}, "[9]": {"test_system": "MCF7", "assay": "Induction of apoptosis in human MCF7 cells assessed as dead cells at 10 uM after 24 hrs by Acridine orange-ethidium bromide dual staining based fluorescence microscopic analysis", "type": "functional, cell-based", "summary_of_the_method": "as §2"}, "[10]": {"test_system": "MCF7", "assay": "Induction of apoptosis in human MCF7 cells assessed as chromatin condensation at 10 uM after 24 hrs by APOPercentage dye based light microscopic analysis", "type": "functional, cell-based", "summary_of_the_method": "as §3"}, "[11]": {"test_system": "MCF7", "assay": "Inhibition of cell migration of human MCF7 cells after 24 hrs by inverted microscopy based monolayer wound healing migration assay", "type": "functional", "summary_of_the_method": "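About 1×10^5 MCF-7 cells/well grown in DMEM to 80% confluence, then a single scratch made. Debris washed off with PBS and cells treated with test compound, with vincristine as positive control and a vehicle control. Wound gap imaged at 0, 24 and 48 h by inverted microscopy with a stage and eyepiece micrometer. Run in triplicate.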"}, "[12]": {"test_system": "MCF7", "assay": "Induction of apoptosis in human MCF7 cells assessed as late apoptotic cells at 10 uM after 24 hrs by Acridine orange-ethidium bromide dual staining based fluorescence microscopic analysis", "type": "functional, cell-based", "summary_of_the_method": "as §2"}, "[13]": {"test_system": "MCF7", "assay": "Induction of apoptosis in human MCF7 cells assessed as fragmented nuclei formation at 10 uM after 24 hrs by Acridine orange-ethidium bromide dual staining based fluorescence microscopic analysis", "type": "functional, cell-based", "summary_of_the_method": "as §2"}, "[14]": {"test_system": "MCF7", "assay": "Induction of apoptosis in human MCF7 cells assessed as expression in caspase 8 at 10 uM after 24 hrs by spectrofluorimetric analysis", "type": "functional, cell-based", "summary_of_the_method": "as §4"}, "[15]": {"test_system": "MCF7", "assay": "Induction of apoptosis in human MCF7 cells assessed as deviations in cell morphology at 10 uM after 24 hrs by Acridine orange-ethidium bromide dual staining based fluorescence microscopic analysis", "type": "functional"}, "[16]": {"test_system": "MCF7", "assay": "Induction of apoptosis in human MCF7 cells assessed as nuclear fragmented DNA formation at 10 uM after 24 hrs by Hoechst 33342 staining based bright blue field inverted fluorescence microscopic analysis", "type": "functional, cell-based", "summary_of_the_method": "(§5)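 Treated MCF-7 cells were incubated for 10 min with Hoechst 33342 stock diluted 1:2,000 in PBS. Nuclei were examined by inverted fluorescence microscopy for condensation and fragmentation, compared with vehicle-control cells.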"}, "[17]": {"test_system": "MCF7", "assay": "Induction of apoptosis in human MCF7 cells assessed as formation of apoptotic body at 10 uM after 24 hrs by Acridine orange-ethidium bromide dual staining based fluorescence microscopic analysis", "type": "functional, cell-based"}, "[18]": {"test_system": "MCF7", "assay": "Induction of apoptosis in human MCF7 cells assessed as expression in caspase 2 at 10 uM after 24 hrs by spectrofluorimetric analysis", "type": "functional, cell-based", "summary_of_the_method": "as §4"}, "[19]": {"test_system": "MCF7", "assay": "Induction of apoptosis in human MCF7 cells assessed as late apoptotic cells at 10 uM after 24 hrs by fluorescein-12-dUTP/propidium iodide staining based TUNEL assay", "type": "functional, cell-based", "summary_of_the_method": "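About 1×10^5 MCF-7 cells/well in 24-well plates treated for 24 h. Cells fixed in 4% paraformaldehyde and permeabilized with 0.2% Triton X-100. Labelled with 50 µM fluorescein-12-dUTP and rTdT for 1 h at 37 °C, stopped with 2×SSC, counterstained with 1 mg/mL propidium iodide. Green TUNEL-positive nuclei scored by fluorescence microscopy.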"}, "[20]": {"test_system": "MCF7", "assay": "Induction of apoptosis in human MCF7 cells assessed as nuclear chromatin condensation at 10 uM after 24 hrs by Hoechst 33342 staining based bright blue field inverted fluorescence microscopic analysis", "type": "functional, cell-based", "summary_of_the_method": "as §5"}, "[21]": {"test_system": "MCF7", "assay": "Induction of apoptosis in human MCF7 cells assessed as condensed chromatin formation at 10 uM after 24 hrs by Acridine orange-ethidium bromide dual staining based fluorescence microscopic analysis", "type": "functional, cell-based", "summary_of_the_method": "as §2"}}, "note": "Active and inactive are the calls of the source. The calls are words filed in the database; no cut-off is given here.", "data": [{"smiles": "C/C(=N/c1nnc(Cc2c[nH]c3ccccc23)s1)c1cc2cc(Br)ccc2oc1=O", "values": [{"measurement": "IC50", "setting": "[1]", "value": 113, "unit": "µM"}, {"measurement": "IC50", "setting": "[2]", "value": 82.1, "unit": "µM"}]}, {"smiles": "C/C(=N/c1nnc(CCCc2c[nH]c3ccccc23)s1)c1cc2cc(Br)ccc2oc1=O", "values": [{"measurement": "Activity", "setting": "[3]", "value": "Active"}, {"measurement": "Activity", "setting": "[4]", "value": "Active"}, {"measurement": "Activity", "setting": "[5]", "value": "Active"}, {"measurement": "Activity", "setting": "[6]", "value": "Active"}, {"measurement": "Activity", "setting": "[7]", "value": "Active"}, {"measurement": "Activity", "setting": "[8]", "value": "Active"}, {"measurement": "IC50", "setting": "[1]", "value": 116, "unit": "µM"}, {"measurement": "Activity", "setting": "[9]", "value": "Active"}, {"measurement": "Activity", "setting": "[10]", "value": "Active"}, {"measurement": "IC50", "setting": "[2]", "value": 8.01, "unit": "µM"}, {"measurement": "inhibition", "setting": "[11]", "value": "Active"}, {"measurement": "Activity", "setting": "[12]", "value": "Active"}, {"measurement": "Activity", "setting": "[13]", "value": "Active"}, {"measurement": "Activity", "setting": "[14]", "value": "Active"}, {"measurement": "Activity", "setting": "[15]", "value": "Active"}, {"measurement": "Activity", "setting": "[16]", "value": "Active"}, {"measurement": "Activity", "setting": "[17]", "value": "Active"}, {"measurement": "Activity", "setting": "[18]", "value": "inactive"}, {"measurement": "Activity", "setting": "[19]", "value": "Active"}, {"measurement": "Activity", "setting": "[20]", "value": "Active"}, {"measurement": "Activity", "setting": "[21]", "value": "Active"}]}, {"smiles": "C/C(=N/c1nnc(CCc2c[nH]c3ccccc23)s1)c1cc2cc(Br)ccc2oc1=O", "values": [{"measurement": "IC50", "setting": "[1]", "value": 43.1, "unit": "µM"}, {"measurement": "IC50", "setting": "[2]", "value": 36.1, "unit": "µM"}]}]}
